Source: PubChem BioAssay
The list is not random: actives were taken first. Their share in the collection is about 2.9%.
PRMT1 FP inh = PRMT1 (human) inhibition, primary screen | recombinant PRMT1, activity-based probe fluorescence polarization | inhibition, % at 2.79 µM | 370,000 tested, 1.3% active | Q99873;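 active means inhibition above about 21% made by adding two undisclosed values, limit read from the data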
Target sequence (Q99873 whole entry, looked up): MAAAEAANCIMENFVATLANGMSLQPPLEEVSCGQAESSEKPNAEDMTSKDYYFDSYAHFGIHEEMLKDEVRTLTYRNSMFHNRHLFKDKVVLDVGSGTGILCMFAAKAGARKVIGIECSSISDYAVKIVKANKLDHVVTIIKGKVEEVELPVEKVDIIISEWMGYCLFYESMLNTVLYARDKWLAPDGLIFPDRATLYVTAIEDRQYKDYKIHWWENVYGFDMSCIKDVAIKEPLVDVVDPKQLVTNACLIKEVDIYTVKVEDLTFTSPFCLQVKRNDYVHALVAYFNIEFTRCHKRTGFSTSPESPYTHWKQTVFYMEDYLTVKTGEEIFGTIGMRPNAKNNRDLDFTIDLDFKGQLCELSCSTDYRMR
mABHD4 FP = ABHD4 (mouse) inhibition, primary FP screen. purified mABHD4, FP-Rh probe fluorescence polarization. inhibition, % at 8.92 µM. 370,000 tested, 0.54% active. Q8VD66;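 active means inhibition exceeding the mean over every tested compound plus 3 SD, cut at about 30% in these data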;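 further: 0% = plate median of compound wells and 100% = S159A mutant with DMSO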
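System: mouse ABHD4 enzyme, wild type / Medium: HEPES pH 7.0, NaCl, Pluronic buffer / Reagent: FP-Rh activity-based fluorescent probe / Control set: S159A mutant high control, sample median low control / Detection: fluorescence polarization with parallel and perpendicular emission, 525/598 nm / Schedule: 45 min + 60 min at 25 °C / Compound dosing: 8.92 µM, single dose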
SIAE primary = human SIAE inhibition, primary screen | inhibition, % at 9.66 µM | SIAE FP-Rh probe binding, fluorescence polarization | 370,000 tested, 0.69% active | Q9HAT2;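 active means inhibition above a cutoff: mean of compounds within the control limits plus 3 SD of those, cut at about 17% in these data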;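 further: 0% = plate median of compound wells and 100% = probe without SIAE protein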
PAD4 inh = PAD4 (human) enzyme inhibition; Q9UM07; recombinant PAD4, RCA probe fluorescence polarization; inhibition, % at 6.36 µM; 330,000 tested, 0.41% active; AID 485272;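 active means percent inhibition above a cutoff equal to the mean of all tested compounds plus 3 SD, cut at about 15% in these data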;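 further: 0% = PAD4 with RCA probe and DMSO and 100% = probe without PAD4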
HTRA1 inhibitor = inhibitors of human serine peptidase HTRA1. Q92743. recombinant HTRA1, FP-rhodamine activity-based probe, fluorescence polarization. inhibition, % at 5.96 µM. 340,000 tested, 0.5% active. AID 504803; in the data active means inhibition above about 36%;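 further: 0% = enzyme with DMSO and 100% = wells lacking enzyme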
TCR CD3 inh = inhibitors of human TCR-CD3 interaction; TAMRA-labeled TCR probe fluorescence, biochemical; inhibition, % at 9.4 µM; 360,000 tested, 0.37% active; AID 651800;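 further: recombinant mutant TCR 2C K166C tagged with TAMRA read by polarization; 0% = receptor in buffer alone and 100% = receptor with positive control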
HTRA1 conf = HTRA1 (human) inhibition, confirmation; shares compounds with HTRA1 inhibitor; recombinant HTRA1, FP-rhodamine activity-based probe, fluorescence polarization; inhibition, % at 5.96 µM; 1,600 tested, 66% active;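 active means mean inhibition over three repeats above a set limit taken from the earlier primary screen, cut at about 37% in these data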;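 further: 0% = HTRA1 with DMSO and 100% = wells lacking HTRA1; inhibitors block probe binding so polarization drops and inhibition rises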
BSA TAMRA ctr = interferes with TAMRA-BSA probe, flagging TCR-CD3 hits; shares compounds with TCR CD3 inh; TAMRA-labeled BSA probe fluorescence counterscreen; inhibition, % at 9.4 µM; 1,200 tested, 10% active; in the data active means inhibition above about 23%;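 further: 0% = buffer low control and 100% = reference high control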
TCR-CD3 inh conf = TCR-CD3 interaction inhibition, confirmation | 1,200 tested, 48% active | inhibition, % at 9.4 µM | shares compounds with TCR CD3 inh | TAMRA-labeled TCR probe fluorescence binding assay
Starred values were filed as active, the others as inactive; x = not tested or not shown. Unless noted, no stated cut-off is given here; in the data, active means inhibition above about 19%; inactive means the rest.

SMILES	PRMT1 FP inh	mABHD4 FP	SIAE primary	PAD4 inh	HTRA1 inhibitor	TCR CD3 inh	HTRA1 conf	BSA TAMRA ctr	TCR-CD3 inh conf
CCc1ccc2[nH]c(=O)c(CN(Cc3ccccc3)Cc3nnnn3Cc3ccco3)cc2c1	13	-5	-14	-1	-53	4	x	x	x
O=C(N/N=C/c1sc(N2CCOCC2)nc1-c1ccccc1)c1cccc(S(=O)(=O)N2CCOCC2)c1	2	-6	-3	-9	45*	-3	119*	x	x
Cc1cc2cc(CNC(=S)Nc3ccc(OC(F)F)cc3)ccc2n1C	10	13	4	8	52*	14	5	x	x
O=C(NN=Cc1c(O)ccc2ccccc12)c1ccc2c(c1)OCO2	0	21	8	-1	37*	21*	17	-17	22*
COc1ccc(S(=O)(=O)N2CCCCCC2)cc1C(=O)N(C)CCOc1ccc(Cl)cc1	-1	-3	-4	-3	-9	3	x	x	x
COC(=O)C1=C(O)/C(=C\c2ccc(CNC(=O)C(=O)Nc3ccc(C)cc3)o2)N=C1C	20	16	4	-1	45*	-1	-4	x	x
CCc1cc2c(nc1CC)CCCN2S(=O)(=O)c1ccccc1	4	8	2	x	x	-2	x	x	x
c1ccc2cc(-c3cc4ccccn4c3)ccc2c1	5	12	-3	0	39*	-1	14	x	x
CSc1ccc(C2Nc3cccc4cccc(c34)N2)cc1	8	12	17	-5	2	2	x	x	x
CCn1c(SCC(=O)Nc2cccc(C)c2)nc2ccccc2c1=O	0	-5	-7	2	-6	0	x	x	x
Cc1ccc(NC(=S)NNc2ncc(C(F)(F)F)cc2Cl)cc1	4	8	1	-3	38*	-2	36	x	x
COc1cccc(NC(=O)Nc2nc3ncccn3c2-c2ccc(C)cc2)c1	1	-1	6	x	x	x	x	x	x
O=C(Cc1c[nH]c2ccccc12)Nc1ccc(Nc2cccnc2)c(-c2ccc(OC(F)(F)F)cc2)c1	8	20	8	x	x	-5	x	x	x
CC(=O)N1CCN(c2ccc(NCc3ccc(-c4ccc(Br)cc4)o3)cc2)CC1	3	29	8	-2	44*	2	19	x	x
Oc1ccc(Cl)c2cccnc12	2	9	4	x	64*	30*	76*	-3	1
N#CC(=C1C=CC(=NO)C(Cl)=C1)c1ccc(Cl)cc1	4	5	-8	x	-4	2	x	x	x
C/C(CC(=O)Nc1ccccn1)=N\NC(=O)c1ccccc1O	2	17	11	-2	56*	45*	26	23*	37*
Cc1ccc(Cn2c(=N)c(C(=O)NCc3ccco3)cc3c(=O)n4ccccc4nc32)cc1	3	12	-3	1	42*	8	-36	x	x
O=C(CSc1nc2ccccc2n1CCc1ccccc1)c1ccc(O)c(O)c1	18	24	20*	x	70*	23*	66*	-10	32*
COc1ccccc1C(=O)NNC(=O)c1ccc(C)cc1	5	3	0	4	6	-4	x	x	x
CCN(CC)C(=O)[C@H]1C[C@@H]2[C@H](C[C@@H](c3ccccc3)[C@H]1C)N(c1ccc(F)cc1)C(=O)N2CCCOc1ccccc1	-2	-8	-4	x	x	-2	x	x	x
FC(F)Oc1ccc(NC(=S)Nn2cnnc2)cc1	3	1	3	-4	6	2	x	x	x
CCN=C1NC(c2ccc(Cl)cc2)C(C(=O)OC)=C(C)N1Cc1cccc(C(F)(F)F)c1 (stereo not given)	-3	8	1	x	x	5	x	x	x
